Active and inactive are the calls of the source. The rule behind the calls is not given here.
Key:
[1] = target: T1, Keap1/Nrf2 (Homo sapiens) (UniProt Q16236+Q14145); test: Inhibition of kelch domain of Keap1 (unknown origin) interaction to high affinity ETGE motif from Nrf2 unknown origin) at 100 uM by fluorescence polarization assay; type: protein assay
Outline: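 Fluorescence polarization competition. Keap1 Kelch domain with fluorescein-labelled ETGE peptide FITC-β-DEETGEF-OH (β = β-alanine). Displacement measured with a fixed 100 µM inhibitor; percent inhibition reported.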

[2] = target: T2, Nuclear factor erythroid 2-related factor 2 (Mus musculus) (UniProt Q60795); test: Activation of Nrf2 in mouse Hepa1c1c7 cells assessed as induction of NQO1 production at 10 uM after 24 hrs by MTT colorimetric assay relative to control; type: cell-based
T2 sequence (whole entry): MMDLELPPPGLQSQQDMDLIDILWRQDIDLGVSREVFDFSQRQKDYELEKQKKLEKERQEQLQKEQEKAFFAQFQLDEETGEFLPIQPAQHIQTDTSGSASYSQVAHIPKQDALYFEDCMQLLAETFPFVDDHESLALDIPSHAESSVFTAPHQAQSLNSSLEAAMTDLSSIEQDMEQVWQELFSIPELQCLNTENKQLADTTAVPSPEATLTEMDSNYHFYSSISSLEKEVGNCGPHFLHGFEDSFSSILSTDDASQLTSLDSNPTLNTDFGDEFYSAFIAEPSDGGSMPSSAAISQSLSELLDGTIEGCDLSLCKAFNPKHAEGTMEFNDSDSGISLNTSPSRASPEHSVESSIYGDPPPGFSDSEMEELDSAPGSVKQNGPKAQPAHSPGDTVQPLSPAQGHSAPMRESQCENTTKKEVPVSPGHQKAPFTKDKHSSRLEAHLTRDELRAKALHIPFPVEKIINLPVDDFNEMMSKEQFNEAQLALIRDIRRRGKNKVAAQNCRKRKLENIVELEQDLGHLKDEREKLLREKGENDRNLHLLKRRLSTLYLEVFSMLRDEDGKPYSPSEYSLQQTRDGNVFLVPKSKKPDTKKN
Outline: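 Hepa1c1c7 mouse hepatoma cells treated at a fixed 10 µM for 24 h. NQO1 enzyme activity read by colorimetric induction assay and expressed as fold induction over control.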

Keap1/Nrf2 [3] = target: T3, Keap1/Nrf2 (Homo sapiens, UniProt Q14145); test: Inhibition of kelch domain of Keap1 (unknown origin) interaction to high affinity ETGE motif from Nrf2 by fluorescence polarization assay; type: protein assay
T3 sequence (Q16236 whole entry, the tested form may be a part): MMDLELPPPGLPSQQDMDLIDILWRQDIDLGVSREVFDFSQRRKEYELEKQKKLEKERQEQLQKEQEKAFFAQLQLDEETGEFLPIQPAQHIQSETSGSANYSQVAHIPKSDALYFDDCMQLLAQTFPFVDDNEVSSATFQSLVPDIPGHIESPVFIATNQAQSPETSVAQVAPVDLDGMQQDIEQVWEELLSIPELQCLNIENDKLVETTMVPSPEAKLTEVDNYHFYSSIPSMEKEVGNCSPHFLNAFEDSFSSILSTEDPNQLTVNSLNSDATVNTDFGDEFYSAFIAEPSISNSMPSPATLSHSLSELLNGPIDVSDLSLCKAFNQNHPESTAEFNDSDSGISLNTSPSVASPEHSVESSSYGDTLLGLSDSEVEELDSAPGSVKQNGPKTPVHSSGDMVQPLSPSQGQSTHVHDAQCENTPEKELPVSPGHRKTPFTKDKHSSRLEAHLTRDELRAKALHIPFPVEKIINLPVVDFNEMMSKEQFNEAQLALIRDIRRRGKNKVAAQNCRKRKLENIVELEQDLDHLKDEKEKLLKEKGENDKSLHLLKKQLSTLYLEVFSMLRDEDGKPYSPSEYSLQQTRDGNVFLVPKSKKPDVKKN
T3 sequence (Q14145 whole entry, the tested form may be a part): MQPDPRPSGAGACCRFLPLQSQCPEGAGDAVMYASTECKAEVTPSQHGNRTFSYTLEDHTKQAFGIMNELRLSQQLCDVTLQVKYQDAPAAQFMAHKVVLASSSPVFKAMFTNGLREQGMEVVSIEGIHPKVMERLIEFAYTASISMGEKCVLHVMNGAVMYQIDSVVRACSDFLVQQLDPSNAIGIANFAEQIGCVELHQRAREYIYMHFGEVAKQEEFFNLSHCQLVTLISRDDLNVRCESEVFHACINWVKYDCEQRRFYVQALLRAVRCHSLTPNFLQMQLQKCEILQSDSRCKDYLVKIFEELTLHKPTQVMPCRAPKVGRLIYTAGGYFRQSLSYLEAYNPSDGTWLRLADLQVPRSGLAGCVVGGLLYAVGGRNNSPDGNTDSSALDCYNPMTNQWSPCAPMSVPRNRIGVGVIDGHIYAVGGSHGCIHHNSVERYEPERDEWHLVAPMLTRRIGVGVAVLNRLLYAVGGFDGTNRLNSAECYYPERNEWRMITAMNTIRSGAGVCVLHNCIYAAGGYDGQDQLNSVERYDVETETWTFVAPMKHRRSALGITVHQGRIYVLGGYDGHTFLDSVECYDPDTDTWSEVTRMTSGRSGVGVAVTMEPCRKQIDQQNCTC
Outline: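 Competitive fluorescence polarization, dose-response format. Keap1 Kelch domain with fluorescein-labelled Nrf2 ETGE peptide FITC-β-DEETGEF-OH. EC50 derived from dose-response curves.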

[4] = target: T2, Nuclear factor erythroid 2-related factor 2 (Mus musculus); test: Activation of Nrf2 in mouse Hepa1c1c7 cells assessed as concentration required to 2 fold induction of NQO1 production after 24 hrs by MTT colorimetric assay; type: cell-based
Outline: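 Hepa1c1c7 mouse hepatoma cells exposed to a concentration range for 24 h. NQO1 enzymatic activity measured by colorimetric induction assay. Value reported as CD, the concentration giving a two-fold increase in NQO1 activity.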

Mus musculus [5] = organism: Mus musculus; test: Increase of Nrf2 protein level in mouse Hepa1c1c7 cells at 10 uM after 24 hrs by Western blot analysis; type: functional, cell-based
Outline: (§1)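 Hepa1c1c7 cells incubated with test compounds at 10 µM for various exposure times, up to 24 h. Nrf2, HO-1 and NQO1 protein levels assessed by Western blot.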

Mus musculus [6] = organism: Mus musculus; test: Increase of Nrf2 protein level in mouse Hepa1c1c7 cells at 10 uM by Western blot analysis; type: functional, cell-based; conditions: TDE = time-dependent effect; outline: as §1
[7] = target: T2, Nuclear factor erythroid 2-related factor 2 (Mus musculus); test: Activation of Nrf2 in mouse Hepa1c1c7 cells assessed as increase of HO-1 expression at 10 uM after 6 hrs by Western blot analysis; type: cell-based; outline: as §1
[8] = target: T2, Nuclear factor erythroid 2-related factor 2 (Mus musculus); test: Activation of Nrf2 in mouse Hepa1c1c7 cells assessed as increase of NQO1 expression at 10 uM measured before 24 hrs by Western blot analysis; type: cell-based; outline: as §1
[9] = target: T1, Keap1/Nrf2 (Homo sapiens); test: Inhibition of mCherry labeled Keap1 interaction to DLG motif from Nrf2 in human HEK293 cells at 10 uM by FRET based assay; type: cell-based
Outline: (§2)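 HEK293 cells were co-transfected with EGFP-Nrf2 and Keap1-mCherry. Each cell was imaged by FLIM twice: once basal and once 1 h after 10 µM compound. EGFP lifetime and FRET efficiency were calculated in the cytoplasm. High- and low-FRET-efficiency populations were scored to distinguish DLG-dependent binding from ETGE-dependent binding.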

[10] = target: T1, Keap1/Nrf2 (Homo sapiens); test: Inhibition of mCherry labeled Keap1 interaction to ETGE motif from Nrf2 in human HEK293 cells at 10 uM by FRET based assay; type: cell-based; outline: as §2
[11] = Therapeutic index, ratio of GI50 for mouse Hepa1c1c7 cells to CD for activation of Nrf2 in mouse Hepa1c1c7 cells assessed as concentration required to 2 fold induction of NQO1 production; type: cell-based; conditions: read-out: TI
Keap1/Nrf2 [12] = target: T3, Keap1/Nrf2; test: Inhibition of Keap1 (unknown origin) interaction to Nrf2; type: protein assay
Mus musculus [13] = organism: Mus musculus; test: Increase of Nrf2 protein level in mouse Hepa1c1c7 cells at 10 uM after 3 to 6 hrs by Western blot analysis; type: functional, cell-based; outline: as §1
[14] = Cytotoxicity against mouse Hepa1c1c7 cells assessed as cell viability at 200 uM after 24 to 48 hrs by SRB assay; type: cell-based; conditions: read-out: Activity
Outline: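 Hepa1c1c7 cells exposed to compounds at up to 200 µM for 24 and 48 h. Viability determined by sulforhodamine B assay.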

[15] = target: T1, Keap1/Nrf2 (Homo sapiens); test: Inhibition of kelch domain of Keap1 (unknown origin) interaction to high affinity ETGE motif from Nrf2 unknown origin) in presence of 0 to 1 % v/v Triton X100 by fluorescence polarization assay; type: protein assay
[16] = target: Kelch-like ECH-associated protein 1 (Homo sapiens) (UniProt Q14145); test: Binding affinity to kelch domain of Keap1 (unknown origin) using high affinity ETGE motif from Nrf2 unknown origin) at 200 uM by fluorescence polarization assay
Kelch-like ECH-associated protein 1 (Homo sapiens), sequence (Q14145 whole entry, the tested form may be a part): as above

T1 sequence (Q14145 whole entry, looked up, the tested form may be a part): as the sequence (Q14145 whole entry, the tested form may be a part) above
T1 sequence (Q16236 whole entry, looked up, the tested form may be a part): as the sequence (Q16236 whole entry, the tested form may be a part) above

Compound	inhibition [1] [%]	fold change (FC) [2]	EC50 (Keap1/Nrf2 [3]) [µM]	CD [4] [µM]	Activity (Mus musculus [5])	Activity (Mus musculus [6])	Activity [7]	Activity [8]	inhibition [9]	inhibition [10]	selectivity ratio [11]	EC50 (Keap1/Nrf2 [12]) [µM]	Activity (Mus musculus [13])	viability at 200 µM [14] [%]	inhibition [15]	Activity [16]
Cc1cccc(-n2cc(-c3cccc([N+](=O)[O-])c3)nn2)c1	68.9	2.2	10	1.3	Active	tde	Active	inactive	–	–	–	–	–	–	–	–
C[S+]([O-])CCCCN=C=S (configuration not stated) [SULFORAPHANE]	–	–	–	0.3	Active	tde	Active	inactive	Active	inactive	250	–	–	–	–	–
Ac-WRQDIDL-OH	–	–	–	–	–	–	–	–	–	–	–	17.1	–	–	–	–
O=[N+]([O-])c1cccc(-c2cn(-c3cccc(I)c3)nn2)c1	67.2	4	7.1	0.6	Active	tde	Active	inactive	Active	inactive	> 1000	–	Active	100	Active	Active

From ChEMBL document CHEMBL3616400, “Design, Synthesis, and Evaluation of Triazole Derivatives That Induce Nrf2 Dependent Gene Products and Inhibit the Keap1-Nrf2 Protein-Protein Interaction” (J Med Chem, 2015)
